# Entries after “also recorded” stand apart in the source; their conditions may differ. Like-named read-outs stand apart in the source and are kept apart here.
# Tests used:
# Caco2 cells [1] = assay: RT-qPCR cytokine expression, Caco2 cell inflammation model with GALR antagonists; assay type: cell-based, human; details: Caco-2 inflammation model, IL-1β + TNF-α
# DSS-induced colitis [2] = assay: DSS-induced colitis with M871 or SNAP37889 ± cGAL53, overall; assay type: in vivo; details: mouse, 3% DSS; antagonist 10 nmol/mouse + cGAL53 3 μM
# How it was run: (§1)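 Male C57BL/6 mice (20 ± 2 g, 7–8 weeks) received 3% DSS with daily i.p. test peptide (3 μM). A GALR2 or GALR3 antagonist (10 nmol/mouse, in 10% DMSO/40% PEG 300/30% Tween-20/20% saline) was given 30 min before each peptide dose. Controls followed the standard DSS protocol.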
# DSS-induced colitis [3] = assay: DSS-induced colitis with M871 or SNAP37889 ± cGAL29, overall; assay type: in vivo; details: mouse
# How it was run: as §1
# intestinal barrier = assay: FD4 intestinal permeability, Galr2-KO mice; assay type: in vivo, mouse; details: Galr2-deficient mice, DSS
# How it was run: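 Mice were fasted 12 h before and during the test, then gavaged with FITC-dextran FD4 (25 mg/mL in 0.05 M PBS) at 20 mL/kg. Plasma was collected 3 h later, diluted 1:2 in PBS, and fluorescence read at excitation 490 nm / emission 520 nm.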
# GALR2 [4] = assay: CRE-luc luciferase; assay type: cell-based; details: HEK293, GALR2, luciferase, 12 h
# How it was run: (§2)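 HEK293 cells were transfected (Lipofectamine) with empty pcDNA3.1 or GALR plasmid (2 μg) plus CRE, NFAT-RE or SRE luciferase reporter. After 36 h, medium was replaced with serum-free medium containing test peptide, diluted in DMEM from a 1 mM water stock, for 12 h. Luciferase was read 48 h post-transfection. Technical triplicate; mean ± SD; 37 °C, 5% CO2.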
# Caco2 cells [5] = assay: RT-qPCR cytokine expression, Caco2 cell inflammation model; assay type: cell-based, human; details: IL-1β + TNF-α
# GALR3 [6] = assay: Tango β-arrestin2 recruitment, HTLA cells; assay type: cell-based
# How it was run: (§3)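 Tango assay used HTLA cells, a HEK293T line expressing a tTA-dependent luciferase reporter and β-arrestin2, transfected with GALR plasmid (2 μg). Test peptide in serum-free DMEM was added 36 h post-transfection for 12 h, then luciferase activity was measured. Mean ± SD.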
# GALR3 [7] = assay: SRE-luc luciferase; assay type: cell-based; details: HEK293, GALR3, luciferase, 12 h
# How it was run: as §2
# ARRB2 = assay: 2% DSS colitis in Arrb2 cKO mice, overall; assay type: in vivo, mouse; details: Arrb2 cKO (gut epithelial) mice, vs AAV control mice
# How it was run: (§4)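 Male Arrb2fl/fl or Gnaqfl/fl mice (7–8 weeks) were fasted overnight, anaesthetised, and given 100 μL AAV8-Vil-cre or AAV8-Vil-null (1E+11 vg/mL) by catheter 4 cm into the colon. One week later they received 2% DSS in drinking water for 7 days. Read-outs were body weight, DAI, colon length, H&E, serum IL-6/IL-1β ELISA, and colonic Il6/Tnf/Il1b/Tgfb1/Tjp1/Ocln mRNA.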
# GALR1 [8] = assay: SRE-luc luciferase; assay type: cell-based; details: HEK293, GALR1, luciferase, 12 h
# How it was run: as §2
# GALR2 [9] = assay: Tango and BRET β-arrestin2 recruitment; assay type: cell-based
# How it was run: as §3
# GALR2b = assay: Tango β-arrestin2 recruitment, HTLA cells; assay type: cell-based, chicken
# How it was run: as §3
# [10] = test system: DSS-induced intestinal inflammation; assay type: in vivo, chicken; details: chicken, 4% DSS oral gavage, daily i.p. peptide
# How it was run: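 Forty 21-day-old male yellow-feathered broilers were split into control, DSS and two peptide groups under 24 h light, with free food and water. DSS groups were gavaged with […] of 4% DSS daily from day 21 to 29. Treated birds got 100 μL of 50 μM peptide i.p. daily. TNF-α, IL-1β and IL-6 were measured by ELISA in jejunum/ileum homogenates (1:9 w/v ice-cold PBS, pH 7.4; 5000 × g, 10 min, 4 °C).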
# [11] = Tolerability of peptide alone in healthy male mice, overall; assay type: in vivo, mouse; details: daily i.p. for six consecutive days
# How it was run: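 Healthy male mice received daily i.p. test peptide for six consecutive days alongside a saline-injected control group. Body weight, water intake, food intake and colon length were recorded.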
# TNBS-induced colitis = TNBS-induced colitis in C57BL/6 mice, overall therapeutic efficacy; assay type: in vivo, mouse; details: TNBS intrarectal, peptide 3 μM
# How it was run: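 Male C57BL/6 mice (8–12 weeks) under 1.5% isoflurane received 100 μL of 2.5% TNBS (5% TNBS in water mixed 1:1 with ethanol) into the colon lumen. Controls received 50% ethanol only. Test peptide was given at 3 μM. Weight was monitored daily, and mice were killed 72 h after induction for colon length and histology; n = 6/group.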
# GALR1 [12] = assay: NFAT-luc luciferase; assay type: cell-based; details: HEK293, GALR1, luciferase, 12 h
# How it was run: as §2
# ZO-1, occludin [13] = assay: IHC of ZO-1 and occludin in colon, Galr2-KO mice; assay type: in vivo, mouse; details: DSS, compared with Galr2 KO-DSS group
# How it was run: (§5)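 Colon sections from DSS-treated mice were incubated overnight at 4 °C with anti-ZO-1 (1:1000) or anti-occludin (1:200), then HRP-conjugated secondary antibody. Signal was developed with DAB, sections counterstained with hematoxylin, and staining quantified by image analysis.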
# GALR3 [14] = assay: CRE-luc luciferase; assay type: cell-based; details: HEK293, GALR3, luciferase, 12 h
# How it was run: as §2
# DSS-induced colitis [15] = assay: H&E histology/HAI and endoscopy, DSS-induced colitis, wild-type mice; assay type: in vivo; details: mouse, 3% DSS, peptide 3 μM daily i.p.
# How it was run: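 Colons from mice given 3% DSS (8 days) and daily i.p. test peptide (3 μM) were fixed in 4% paraformaldehyde, paraffin-embedded, sectioned and H&E-stained. Sections were scored for epithelial damage, inflammatory infiltration, crypt loss and ulceration; n = 6/group.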
# GALR3 [16] = assay: DSS-induced colitis in Galr3-KO mice, overall; assay type: in vivo, mouse; details: 3% DSS, cGAL53 3 μM
# GALR2 [17] = assay: SRE-luc luciferase; assay type: cell-based; details: HEK293, GALR2, luciferase, 12 h
# How it was run: as §2
# GALR2 [18] = assay: NFAT-luc luciferase; assay type: cell-based; details: HEK293, GALR2, luciferase, 12 h
# How it was run: as §2
# DSS-induced colitis [19] = assay: DSS-induced colitis, female mice, overall therapeutic efficacy; assay type: in vivo, mouse; details: female C57BL/6 mice, 2.5% DSS, peptide 3 μM daily i.p.
# How it was run: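 Female C57BL/6 mice (9–10 weeks, 20 ± 2 g) were randomised into four groups and given 2.5% DSS in drinking water ad libitum for 8 days, with daily i.p. test peptide (3 μM). Body weight was recorded daily. Colon length was measured after sacrifice, and distal colon was fixed in 4% formalin.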
# Gnaq = assay: 2% DSS colitis in Gnaq cKO mice, overall; assay type: in vivo, mouse; details: Gnaq cKO (gut epithelial) mice, vs AAV control mice
# How it was run: as §4
# colon transcriptome = assay: RNA-seq of colon tissue, DSS-induced colitis mice; assay type: in vivo; details: mouse colon
# How it was run: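 Total RNA was extracted from mouse colon with Trizol, sequenced on BGIseq500 and mapped to the mouse genome. Data were analysed in R and reported as mean ± SEM.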
# GALR3 [20] = assay: NFAT-luc luciferase; assay type: cell-based; details: HEK293, GALR3, luciferase, 12 h
# How it was run: as §2
# GALR1 [21] = assay: CRE-luc luciferase; assay type: cell-based; details: HEK293, GALR1, luciferase, 12 h
# How it was run: as §2
# DSS-induced colitis [22] = assay: DSS-induced colitis in wild-type mice, overall therapeutic efficacy; assay type: in vivo, mouse; details: for alleviation of colitis / intestinal inflammation, overall: chicken and mouse colitis models, overall statement
# GALR1 [23] = assay: Tango β-arrestin2 recruitment, HTLA cells; assay type: cell-based
# How it was run: as §3
# GALR2 [24] = assay: G protein versus β-arrestin2 signaling bias at GALR2; assay type: cell-based
# GALR2 [25] = assay: DSS-induced colitis in Galr2-KO mice, overall; assay type: in vivo, mouse; details: Galr2-KO mice (or GALR2 inhibition where stated), cGAL53 3 μM
# ZO-1, occludin [26] = assay: IHC of ZO-1 and occludin in colon, DSS-induced colitis, wild-type mice; assay type: in vivo; details: mouse colon, 3% DSS, peptide 3 μM daily i.p.
# How it was run: as §5
# mGALR2 mutants = assay: Tango β-arrestin2 recruitment, binding-site mutants; assay type: cell-based, mouse
molecule,measurement,setting,value
O=C1C(=Nc2cccc(C(F)(F)F)c2)c2ccccc2N1c1ccccc1 [SNAP37889],block of anti-inflammatory effect of cGAL53 by antagonist,Caco2 cells [1],not by SNAP37889
same,effect of antagonist on ability of cGAL53 to alleviate colitis,DSS-induced colitis [2],cGAL53 was still effective in treating colitis symptoms in mice
same,effect of antagonist on therapeutic efficacy of cGAL29,DSS-induced colitis [3],exerted inhibitory effects on the therapeutic efficacy of cGAL29
GWTLNSAGYLLGPRRIDHLLMIKEMPIARGREEAPGA-YAVDNHRSFNDKHGFT-NH2 [cGAL53],circulating FD4 tracer levels,intestinal barrier,remained unchanged
same,Gs (CRE-luc) activation,GALR2 [4],can activate; also recorded: activated
same,concentration giving (similar) anti-inflammatory effect,Caco2 cells [5],0.1 µM
same,"expression of Il6, Il23 and Tgfb1 induced by IL-1β and TNF-α",Caco2 cells [5]; RT-qPCR,reduced
same,ARRB2 (β-arrestin2) recruitment,GALR3 [6],significantly enhanced
same,Gi (SRE-luc) activation,GALR3 [7],can activate
same,"therapeutic effects (weight loss, colon shortening, intestinal damage, inflammation)",ARRB2,significantly diminished; also recorded: negated the therapeutic effects
same,Gi (SRE-luc) activation,GALR1 [8],not GALR1
same,ARRB2 (β-arrestin2) recruitment,GALR2 [9],significantly enhanced; also recorded: preferentially activated ARRB2
same,ARRB2 (β-arrestin2) recruitment,GALR2b,significantly enhanced
same,IBD-related symptoms in DSS-treated chickens,[10],"ameliorated IBD-related symptoms in chickens, manifested as reductions of body weight loss, intestinal bleeding points and tissue damage"
same,IBD-related symptoms in DSS-treated chickens,[10]; listed as GAL53,superior therapeutic efficacy
same,"body weight, water and food intake, colon length (tolerability)",[11],"neither peptide affected body weight, water, and food intake, nor colon length, indicating good tolerability"
same,"TNBS-induced colitis (colon length, histopathological damage)",TNBS-induced colitis,"more effective than cGAL29, nearly reversing the colon length and histopathological damage"
same,Gq (NFAT-luc) activation,GALR1 [12],not GALR1
same,expression of ZO-1 and occludin,"ZO-1, occludin [13]",did not increase
same,Gs (CRE-luc) activation,GALR3 [14],can activate
same,endoscopic and colon tissue damage scores,DSS-induced colitis [15],most pronounced improvements
same,colitis symptoms,GALR3 [16],significant improvement in colitis symptoms
same,Gi (SRE-luc) activation,GALR2 [17],can activate; also recorded: activated
same,Gq (NFAT-luc) activation,GALR2 [18],can activate; also recorded: activated
same,therapeutic effect in female mice with DSS-induced colitis,DSS-induced colitis [19],superior therapeutic benefits
same,"ability to alleviate weight loss, colon shortening, intestinal damage, inflammation",Gnaq,significantly reduced
same,DSS-changed pathways (KEGG),colon transcriptome,significantly modulated
same,expression levels of immune-related genes,colon transcriptome,significantly reduced
same,inflammation-related pathways (GSVA),colon transcriptome; compared to cGAL29,significantly greater reductions
same,Gq (NFAT-luc) activation,GALR3 [20],can activate
same,Gs (CRE-luc) activation,GALR1 [21],not GALR1
same,colitis symptoms,"DSS-induced colitis [22]; WT mice, 3% DSS, cGAL53 3 μM",significant improvement in colitis symptoms
same,"alleviation of colitis / intestinal inflammation, overall",DSS-induced colitis [22],"superior therapeutic efficacy compared to the conserved GAL29 peptide; also recorded: superior protective effects against DSS-induced inflammation in both chickens and mice; also recorded: alleviates colitis-associated weight loss, colon shortening, bleeding, and inflammation in both chickens and mice; also recorded: greater therapeutic efficacy in treating intestinal inflammation in chickens and mice"
same,"alleviation of colitis / intestinal inflammation, overall",DSS-induced colitis [22]; listed as GAL53,superior protective effects against intestinal inflammation in birds and mammals; also recorded: exerts protective effects in chemical models of IBD
same,"alleviation of colitis / intestinal inflammation, overall",DSS-induced colitis [22]; listed as chicken GAL53,superior efficacy over the conserved GAL29
same,"DSS-induced body weight reduction, colon shortening and DAI increase","DSS-induced colitis [22]; mouse, 3% DSS in drinking water, peptide 3 μM daily i.p.",superior therapeutic efficacy over the shorter galanin variants (cGAL29 and hGAL30); also recorded: superior therapeutic efficacy in mouse colitis compared to cGAL29
same,ARRB2 (β-arrestin2) recruitment,GALR1 [23],significantly enhanced
same,bias at GALR2,GALR2 [24],β-arrestin2- biased agonizts of GALR2
same,G protein activation / ARRB2 recruitment via GALR2,"GALR2 [24]; GALR2, overall statement",significantly enhances the recruitment of ARRB2 to GALR2
same,colitis symptoms / effects of cGAL53,GALR2 [25],abolished in Galr2-deficient mice; also recorded: did not exhibit any change; also recorded: completely abolishes the effects of cGAL53
same,ZO-1 and occludin protein and mRNA levels,"ZO-1, occludin [26]",markedly enhanced
same,β-arrestin2 recruitment after mutation of predicted unique binding sites,mGALR2 mutants,affected
